# Structures can show the parent of a compound that is named as a salt.
# Key:
# Assay type in all cases: in vivo, rat
# [1] = PCB 95 and OH-PCB tissue levels by GC-ECD
# How it was run: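 Killed 4 h after last injection (~28 h post-PCB). Tissues homogenized with diatomaceous earth and extracted over Florisil. OH-PCBs analysed as methylated derivatives; splitless injection at 280°C; PCB 204 internal standard.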
# CYP2B protein = test: Western blot analysis of CYP2B protein in liver and cortex microsomes; conditions: liver microsomes; 7 d exposure
# [2] = Enantioselective analysis of PCB 95 in tissues; conditions: both experimental groups
# [3] = both experimental groups dosed with PCB 95
Structure (SMILES),"detection of OH-PCB metabolite in blood and liver [1, 3]",further results
"COc1c(Cl)cc(Cl)c(-c2cc(Cl)ccc2Cl)c1Cl [3-103, 3-Methoxy-2,2′,4,5′,6-pentachlorobiphenyl]",detected,–
"COc1c(Cl)c(Cl)c(-c2cc(Cl)ccc2Cl)c(Cl)c1OC [4,5-95, 4,5-dimethoxy-2,2′,3,5′,6-pentachlorobiphenyl]",detected,–
"CN1CCC[C@H]1c1cccnc1 [Nicotine, (−)-Nicotine hydrogen tartrate salt, reference compound]",–,"effect of nicotine co-exposure on levels of the parent compound PCB 95 in tissues ([1]; nicotine 1 mg/kg/d s.c. 7 d plus PCB 95 6 mg/kg/d p.o., cortex, cerebellum, adipose, blood, liver, muscle): no effect"
Oc1cc(Cl)c(-c2c(Cl)ccc(Cl)c2Cl)cc1Cl [4′-95],detected,–
"Oc1cc(Cl)c(Cl)c(-c2cc(Cl)ccc2Cl)c1Cl [5-95, 2,2′,3,5′,6-pentachlorobiphenyl-5-ol]",detected,"detection of metabolite in adipose tissue [1, 3]: detected as a minor metabolite"
"Oc1cc(Cl)c(-c2cc(Cl)ccc2Cl)c(Cl)c1Cl [4-95, 2,2′,3,5′,6-pentachlorobiphenyl-4-ol]",detected,–
"Clc1ccc(Cl)c(-c2c(Cl)ccc(Cl)c2Cl)c1 [PCB 95, 2,2′,3,5′,6-Pentachlorobiphenyl]",–,"hepatic CYP2B protein levels relative to vehicle controls (densitometry, normalized to GAPDH) (CYP2B protein): neither nicotine nor PCB 95 alone changed hepatic CYP2B levels; rank order of tissue EF values for PCB 95 [2]: blood (sample pooled across experimental groups) > liver > muscle (samples pooled within experimental groups) > cortex > adipose"

# Source: paper PMC4658283 (Toxicology, 2015)
